Our source for the Activity and T/C values is ChEMBL document CHEMBL3244396, “Synthesis and antileukemic activity of 5-substituted 2,3-dihydro-6,7-bis(hydroxymethyl)-1H-pyrrolizine diesters” (J Med Chem, 1977).

The test system of data set [1] is L1210. Put plainly: Antileukemic activity against mouse L1210 cells allografted in female BDF1 mouse assessed as change in body weight at 100 mg/kg, ip administered daily for 9 days as Klucel suspension starting 24 hrs after tumor inoculation. The conditions noted are these: route intraperitoneal. The data set is classed as functional. In outline: (§1)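 Ascitic fluid carrying L1210 cells was inoculated ip. Compound was given ip as a Klucel (hydroxypropylcellulose) suspension in nine daily doses, starting 24 h after inoculation. Body-weight difference (treated minus control) was recorded on day 5. Survival was scored as %T/C of mean survival time.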

Data set [2] relates to L1210. Put plainly: Antileukemic activity against mouse L1210 cells allografted in female BDF1 mouse assessed as change in body weight at 200 mg/kg, ip administered daily for 9 days as Klucel suspension starting 24 hrs after tumor inoculation. The data set is classed as functional. The conditions noted are these: route intraperitoneal. The method in brief: as §1
Data set [3] deals with Mus musculus. Put plainly: Toxicity in female BDF1 mouse allografted with mouse L1210 cells assessed as animal survival at 200 mg/kg, ip administered daily for 9 days as Klucel suspension starting 24 hrs after tumor inoculation measured on fifth day. The arrangement: dose 200 mg/kg, route intraperitoneal. The conditions noted are these: in vivo. The data set is classed as organism-based. In outline:
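L1210 leukemia passaged as ascitic fluid and inoculated ip. Test agent given ip as a Klucel (hydroxypropylcellulose) suspension, nine daily doses starting 24 h after tumor inoculation. Acute toxicity read as toxicity-day survivors per group (out of 6), recorded on day 5. Animal weight difference T − C was also recorded. Follows NCI screening protocols.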

Data set [4] concerns Mus musculus. The data set is described as follows: Toxicity in female BDF1 mouse allografted with mouse P388 cells assessed as animal survival at 12.5 mg/kg, ip administered daily for 9 days as Klucel suspension starting 24 hrs after tumor inoculation. It is filed as organism-based. The arrangement: dose 12.5 mg/kg, route intraperitoneal. The conditions noted are these: in vivo. The method in brief:
(§2)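 P-388 leukemia ascitic fluid inoculated ip. Compound given ip as a suspension in Klucel (hydroxypropylcellulose), once daily for nine doses beginning 24 h post-inoculation. Acute toxicity assessed as toxicity-day survivors per group. Survival was followed up to 30 days, with 30-day survival counted as "cure". Follows NCI screening protocols.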

Data set [5] relates to P388. The data set is described as follows: Antitumor activity against mouse P388 cells allografted in male CDF1 mouse assessed as disease cures by measuring 30-days host survival at 50 mg/kg, ip administered daily for 9 days as Klucel suspension starting 24 hrs after tumor inoculation relative to control. The data set is classed as functional. The conditions noted are these: route intraperitoneal. In outline: (§3)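 P388 leukemia given as an ascitic fluid cell inoculum, ip, to mice of the strain and sex in each line. Nine daily ip doses were given in a Klucel (hydroxypropylcellulose) suspension, starting 24 h after inoculation. Read-out is median survival time as %T/C, with >125 taken as significant; a "cure" means 30-day survival.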

In data set [6] the test system is P388. The data set is described as follows: Antitumor activity against mouse P388 cells allografted in male CDF1 mouse assessed as disease cures by measuring 30-days host survival at 25 mg/kg, ip administered daily for 9 days as Klucel suspension starting 24 hrs after tumor inoculation relative to control. It is filed as functional. The conditions noted are these: route intraperitoneal. The method in brief:
as §3

Data set [7] relates to P388. The data set is described as follows: Antitumor activity against mouse P388 cells allografted in male CDF1 mouse assessed as disease cures by measuring 30-days host survival at 12.5 mg/kg, ip administered daily for 9 days as Klucel suspension starting 24 hrs after tumor inoculation relative to control. The data set is classed as functional. The conditions noted are these: route intraperitoneal. In outline: as §3

The subject of data set [8] is P388. The data set is described as follows: Antitumor activity against mouse P388 cells allografted in female BDF1 mouse assessed as disease cures by measuring 30-days host survival at 12.5 mg/kg, ip administered daily for 9 days as Klucel suspension starting 24 hrs after tumor inoculation relative to control. The data set is classed as functional. The conditions noted are these: route intraperitoneal. The method in brief:
as §3

The test system of data set [9] is Mus musculus. Put plainly: Toxicity in male CDF1 mouse allografted with mouse P388 cells assessed as animal survival at 50 mg/kg, ip administered daily for 9 days as Klucel suspension starting 24 hrs after tumor inoculation. The conditions noted are these: in vivo. Set-up: dose 50 mg/kg, route intraperitoneal. It is filed as organism-based. In outline:
as §2

In data set [10] the test system is P388. The data set is described as follows: Antitumor activity against mouse P388 cells allografted in male CDF1 mouse assessed as change in body weight at 12.5 mg/kg, ip administered daily for 9 days as Klucel suspension starting 24 hrs after tumor inoculation. The data set is classed as functional. The conditions noted are these: route intraperitoneal. The method in brief: (§4)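 Ascitic fluid carrying P388 cells was inoculated ip. Compound was given ip in nine daily doses, starting 24 h after inoculation, in Klucel (hydroxypropylcellulose) suspension or in saline with Tween-80. Body-weight difference (treated minus control) was recorded on day 5. Survival was scored as %T/C of median survival time, and 30-day survival counted as cure.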

The subject of data set [11] is P388. Put plainly: Antitumor activity against mouse P388 cells allografted in female BDF1 mouse assessed as change in body weight at 12.5 mg/kg, ip administered daily for 9 days as Klucel suspension starting 24 hrs after tumor inoculation. The data set is classed as functional. The conditions noted are these: route intraperitoneal. In outline:
as §4

With `CC(=O)OCc1c(COC(C)=O)c(-c2ccccc2)n2c1CCC2`, the Activity in [1] was -2.3 g; in data set [2], -2.8 g; in data set [3], “Toxic”; in [4] it was “Non-toxic”; in data set [9], “Non-toxic”; in data set [10], -0.2 g. In addition, the Activity in data set [11] is on record as -1.2 g. Moreover, the T/C is 87% in [5], 142% in data set [6], 110% in [7] and 126% in data set [8].
